Values after ≈ are worked out from the molar mass of the structure shown. Active and inactive are the calls of the source. The calls are words filed in the database; no cut-off is given here.
Tests used:
[1] = biological target: T1, Peroxisome proliferator-activated receptor gamma (Homo sapiens) (UniProt P37231); experiment: Compound was tested in vitro for inhibiting the 50% binding of Peroxisome proliferator activated receptor gamma; IA = Inactive
T1 sequence (whole entry): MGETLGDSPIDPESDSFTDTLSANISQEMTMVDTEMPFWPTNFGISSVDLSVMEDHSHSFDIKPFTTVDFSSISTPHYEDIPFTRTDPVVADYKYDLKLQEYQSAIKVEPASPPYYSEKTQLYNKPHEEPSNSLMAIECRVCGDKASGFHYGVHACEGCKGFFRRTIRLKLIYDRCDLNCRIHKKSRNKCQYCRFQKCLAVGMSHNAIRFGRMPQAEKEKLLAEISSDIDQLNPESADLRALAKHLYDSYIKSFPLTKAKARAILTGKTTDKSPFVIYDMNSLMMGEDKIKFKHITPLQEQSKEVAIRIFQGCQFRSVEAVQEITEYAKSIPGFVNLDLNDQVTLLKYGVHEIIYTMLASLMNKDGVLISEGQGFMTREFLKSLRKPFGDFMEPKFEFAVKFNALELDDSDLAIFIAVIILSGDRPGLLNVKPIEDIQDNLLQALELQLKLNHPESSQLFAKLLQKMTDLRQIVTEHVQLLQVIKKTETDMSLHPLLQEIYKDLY
In short: (§1)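 Competitive radioligand binding to PPARγ with [3H]BRL 49653 as the radioligand. […] It is converted to an apparent Ki by Ki = IC50/(1 + [L]/Kd), and results are given as pKi.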

[2] = biological target: T2, Peroxisome proliferator-activated receptor alpha (Homo sapiens, UniProt Q07869); experiment: In vitro transactivation of Peroxisome proliferator activated receptor alpha.; format: functional
T2 sequence (Q07869 whole entry): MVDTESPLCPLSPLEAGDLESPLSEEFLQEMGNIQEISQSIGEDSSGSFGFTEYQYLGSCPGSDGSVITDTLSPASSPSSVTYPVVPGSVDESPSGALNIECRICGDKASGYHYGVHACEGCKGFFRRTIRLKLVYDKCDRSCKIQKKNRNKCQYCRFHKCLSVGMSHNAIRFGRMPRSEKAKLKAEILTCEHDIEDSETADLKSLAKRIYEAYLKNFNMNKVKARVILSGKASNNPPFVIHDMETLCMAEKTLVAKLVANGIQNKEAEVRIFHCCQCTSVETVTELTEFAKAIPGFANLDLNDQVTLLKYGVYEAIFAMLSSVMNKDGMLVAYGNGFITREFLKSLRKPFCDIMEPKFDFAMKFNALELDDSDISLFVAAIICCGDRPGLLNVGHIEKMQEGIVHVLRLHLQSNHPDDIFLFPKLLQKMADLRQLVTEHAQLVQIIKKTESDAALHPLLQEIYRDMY

[3] = biological target: T2, Peroxisome proliferator-activated receptor alpha; experiment: Tested in vitro for inhibiting the 50% binding of Peroxisome proliferator activated receptor alpha
[4] = biological target: T3, Peroxisome proliferator-activated receptor alpha (Homo sapiens) (UniProt Q07869); experiment: Compound was tested in vitro for inhibiting the 50% binding of Peroxisome proliferator activated receptor alpha; IA = 'inactive'
T3 sequence (whole entry): T2 sequence (Q07869 whole entry)

[5] = The solubility determined by equilibrating an excess of solid material in 500 microL of pH 7.4 phosphate buffer; format: ADME; details: read-out: S
In short: (§2)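 Samples are filtered (0.22 µm) and diluted in water/acetonitrile 60:40. The dissolved concentration is measured by reversed-phase HPLC on a phenyl column with 0.05% TFA water/acetonitrile (60:40), 1 mL/min, and UV detection at each compound's maximum. Results are in mg/mL.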

[6] = The solubility determined by equilibrating an excess of solid material in 500 microL of simulated gastric fluid; format: ADME; details: read-out: S; in short: as §2
[7] = biological target: T1, Peroxisome proliferator-activated receptor gamma (Homo sapiens); experiment: Inhibition of Peroxisome proliferator activated receptor gamma; in short: as §1

Row | Compound | EC50 [2] [nM] | Ki [3] [nM] | Log Ki [7] | further results
1 | O=C(c1ccccc1)c1ccccc1N[C@@H](Cc1ccc(OCCc2cc(Br)no2)cc1)C(=O)O |  |  |  | Log Ki [1]: inactive
2 | Cc1ccsc1-c1nc(CCOc2ccc(C[C@H](Nc3ccccc3C(=O)c3ccccc3)C(=O)O)cc2)c(C)o1 | 2750 | 468 |  | 
3 | O=C(c1ccccc1)c1ccccc1N[C@@H](Cc1ccc(OCCc2ccc(Cl)cc2)cc1)C(=O)O |  |  |  | Log Ki [4]: inactive
4 | Cc1sc(-c2ccccc2)nc1CCOc1ccc(C[C@H](Nc2ccccc2C(=O)c2ccccc2)C(=O)O)cc1 | 1050 | 126 |  | solubility thermodynamic [5]: 2 µg/mL (≈ 3.55 µM); solubility thermodynamic [6]: < 1 µg/mL
5 | Cc1ccc[n+]2c1=NC(c1ccccc1)C=2COc1ccc(C[C@H](Nc2ccccc2C(=O)c2ccccc2)C(=O)O)cc1 (stereo partly drawn) |  |  | inactive | 
6 | COc1ccc(COc2ccc(C[C@H](Nc3ccccc3C(=O)c3ccccc3)C(=O)O)cc2)cc1 |  |  |  | Log Ki [1]: inactive
7 | COCn1c(-c2ccccc2)nc(C)c1CCOc1ccc(C[C@H](Nc2ccccc2C(=O)c2ccccc2)C(=O)O)cc1 | > 10000 | > 3020 |  | 
8 | CN(CCOc1ccc(C[C@H](Nc2ccccc2C(=O)c2ccccc2)C(=O)O)cc1)Cc1cccs1 |  |  | inactive | 
9 | Cc1cc(C)c(C)c(COc2ccc(C[C@H](Nc3ccccc3C(=O)c3ccccc3)C(=O)O)cc2)c1C |  |  | inactive | 
10 | Cc1sc(N2CCOCC2)nc1CCOc1ccc(C[C@H](Nc2ccccc2C(=O)c2ccccc2)C(=O)O)cc1 | > 10000 | 1910 |  | solubility thermodynamic [5]: 180 µg/mL (≈ 315 µM); solubility thermodynamic [6]: 4 µg/mL (≈ 7 µM)
11 | CC(C)c1ccc(COc2ccc(C[C@H](Nc3ccccc3C(=O)c3ccccc3)C(=O)O)cc2)cc1 |  |  |  | Log Ki [4]: inactive
12 | Cc1[nH]c(-c2ccccc2)nc1CCOc1ccc(C[C@H](Nc2ccccc2C(=O)c2ccccc2)C(=O)O)cc1 | > 10000 | > 3020 |  | 
13 | COCCNc1nc(CCOc2ccc(C[C@H](Nc3ccccc3C(=O)c3ccccc3)C(=O)O)cc2)c(C)s1 | > 10000 | 1860 |  | solubility thermodynamic [5]: 210 µg/mL (≈ 375 µM); solubility thermodynamic [6]: 210 µg/mL (≈ 375 µM)
14 | C/C(=C\c1ccccc1)COc1ccc(C[C@H](Nc2ccccc2C(=O)c2ccccc2)C(=O)O)cc1 |  |  | inactive | 
15 | Cc1sc(-c2ccncc2)nc1CCOc1ccc(C[C@H](Nc2ccccc2C(=O)c2ccccc2)C(=O)O)cc1 | > 10000 | > 3020 |  | 
16 | Cc1oc(-c2ccncc2)nc1CCOc1ccc(C[C@H](Nc2ccccc2C(=O)c2ccccc2)C(=O)O)cc1 | > 10000 | > 3020 |  | solubility thermodynamic [5]: 846 µg/mL (≈ 1540 µM); solubility thermodynamic [6]: 5 µg/mL (≈ 9.13 µM)
17 | Cc1nc(COc2ccc(C[C@H](Nc3ccccc3C(=O)c3ccccc3)C(=O)O)cc2)n2nc(Cl)ccc12 |  |  | inactive | 
18 | Cc1oc(-c2ccc(F)cc2)nc1CCOc1ccc(C[C@H](Nc2ccccc2C(=O)c2ccccc2)C(=O)O)cc1 | 257 | 56.2 |  | 
19 | Cc1sc(N2CCNCC2)nc1CCOc1ccc(C[C@H](Nc2ccccc2C(=O)c2ccccc2)C(=O)O)cc1 | > 10000 | > 3020 |  | solubility thermodynamic [5]: 25 µg/mL (≈ 43.8 µM); solubility thermodynamic [6]: > 10000 µg/mL
20 | Cc1cc(CCOc2ccc(C[C@H](Nc3ccccc3C(=O)c3ccccc3)C(=O)O)cc2)nn1-c1ccccc1 | > 10000 | 407 |  | 
21 | COc1ccc(COc2ccc(C[C@H](Nc3ccccc3C(=O)c3ccccc3)C(=O)O)cc2)cc1Br |  |  | inactive | 
22 | Cn1cc(-c2ccccc2)nc1CCOc1ccc(C[C@H](Nc2ccccc2C(=O)c2ccccc2)C(=O)O)cc1 | > 10000 | 138 |  | solubility thermodynamic [5]: 4 µg/mL (≈ 7.33 µM); solubility thermodynamic [6]: < 1 µg/mL
23 | Cc1ccc(C)c(COc2ccc(C[C@H](Nc3ccccc3C(=O)c3ccccc3)C(=O)O)cc2)c1 |  |  |  | Log Ki [1]: inactive

Row | Compound | EC50 [2] [nM] | Ki [3] [nM] | Log Ki [7] | further results
24 | Cc1ccc(-c2nc(CCOc3ccc(C[C@H](Nc4ccccc4C(=O)c4ccccc4)C(=O)O)cc3)c(C)o2)s1 | 575 | 45.7 |  | 
25 | Cc1ccc2cc(COc3ccc(C[C@H](Nc4ccccc4C(=O)c4ccccc4)C(=O)O)cc3)ccc2n1 |  |  | inactive | 
26 | Cc1sc(N2CCN(C)CC2)nc1CCOc1ccc(C[C@H](Nc2ccccc2C(=O)c2ccccc2)C(=O)O)cc1 | 6460 | > 3020 |  | solubility thermodynamic [5]: 10 µg/mL (≈ 17.1 µM); solubility thermodynamic [6]: > 6000 µg/mL
27 | CCOc1ccc(COc2ccc(C[C@H](Nc3ccccc3C(=O)c3ccccc3)C(=O)O)cc2)cc1 |  |  |  | Log Ki [1]: inactive
28 | COc1ccc(COc2ccc(C[C@H](Nc3ccccc3C(=O)c3ccccc3)C(=O)O)cc2)cc1OC |  |  | inactive | 
29 | Cc1sc(N(C)C)nc1CCOc1ccc(C[C@H](Nc2ccccc2C(=O)c2ccccc2)C(=O)O)cc1 | > 10000 | > 3020 |  | 
30 | COc1cc(OC)c(OC)cc1COc1ccc(C[C@H](Nc2ccccc2C(=O)c2ccccc2)C(=O)O)cc1 |  |  | inactive | 
31 | Cc1ccc[n+]2c1=NC(C)C=2COc1ccc(C[C@H](Nc2ccccc2C(=O)c2ccccc2)C(=O)O)cc1 (stereo partly drawn) |  |  | inactive | 
32 | Cc1oc(-c2ccccc2)nc1CCOc1ccc(C[C@H](Nc2ccccc2C(=O)c2ccccc2)C(=O)O)cc1 [FARGLITAZAR] |  |  |  | solubility thermodynamic [5]: < 1 µg/mL; solubility thermodynamic [6]: < 1 µg/mL
33 | CN(C)C(=O)c1cccc(COc2ccc(C[C@H](Nc3ccccc3C(=O)c3ccccc3)C(=O)O)cc2)n1 |  |  |  | Log Ki [1]: inactive
34 | Cc1cc(-c2nc(CCOc3ccc(C[C@H](Nc4ccccc4C(=O)c4ccccc4)C(=O)O)cc3)c(C)s2)no1 | 1820 | 178 |  | 
35 | Cc1ncsc1CCOc1ccc(C[C@H](Nc2ccccc2C(=O)c2ccccc2)C(=O)O)cc1 |  |  |  | Log Ki [4]: inactive
36 | COc1cc(COc2ccc(C[C@H](Nc3ccccc3C(=O)c3ccccc3)C(=O)O)cc2)cc(Br)c1OC |  |  | inactive | 
37 | Cc1oc(N2CCCCC2)nc1CCOc1ccc(C[C@H](Nc2ccccc2C(=O)c2ccccc2)C(=O)O)cc1 | > 10000 | > 3020 |  | 
38 | Cc1nc(-c2ccccc2)nn1CCOc1ccc(C[C@H](Nc2ccccc2C(=O)c2ccccc2)C(=O)O)cc1 | > 10000 | > 3020 |  | solubility thermodynamic [5]: 4 µg/mL (≈ 7.32 µM); solubility thermodynamic [6]: 1 µg/mL (≈ 1.83 µM)
39 | COc1ccc(COc2ccc(C[C@H](Nc3ccccc3C(=O)c3ccccc3)C(=O)O)cc2)nc1OC |  |  | inactive | 
40 | O=C(c1ccccc1)c1ccccc1N[C@@H](Cc1ccc(OCC2COC(C3CCCCC3)O2)cc1)C(=O)O (stereo partly drawn) |  |  | inactive | 
41 | COc1ccc(-c2nc(CCOc3ccc(C[C@H](Nc4ccccc4C(=O)c4ccccc4)C(=O)O)cc3)c(C)o2)cc1 | 389 | 107 |  | 
42 | O=C(c1ccccc1)c1ccccc1N[C@@H](Cc1ccc(O)cc1)C(=O)O |  |  | inactive | 
43 | Cc1sc(N2CCN(C(=O)OC(C)(C)C)CC2)nc1CCOc1ccc(C[C@H](Nc2ccccc2C(=O)c2ccccc2)C(=O)O)cc1 | > 10000 | > 3020 |  | 
44 | O=C(c1ccccc1)c1ccccc1N[C@@H](Cc1ccc(OCc2cnc3ccccc3c2)cc1)C(=O)O |  |  | inactive | 
45 | Cc1sc(NCCCN(C)C)nc1CCOc1ccc(C[C@H](Nc2ccccc2C(=O)c2ccccc2)C(=O)O)cc1 | > 10000 | > 3020 |  | 

Source: ChEMBL document CHEMBL1131423, “N-(2-Benzoylphenyl)-L-tyrosine PPARgamma agonists. 2. Structure-activity relationship and optimization of the phenyl alkyl ether moiety” (J Med Chem, 1998)
